Shown are actives, neighbours in structure and some others; about 1.6% of the full set was active somewhere.
PKD1 inh: inhibitors of human PKD1 kinase, biochemical, fluorescence polarization. hit rate 0.056% among 200,000. Serine/threonine-protein kinase D1 (Homo sapiens), Q15139. PKD1 kinase fluorescence polarization assay. inhibition, % (concentration not given with the values)
RBBP9 inh: human RBBP9 inhibitors, primary screen, biochemical, fluorescence polarization, FP-Rh probe, HTS | Serine hydrolase RBBP9 (Homo sapiens), O75884 | inhibition, % at 7.94 µM | recombinant RBBP9 | AID 1515, 2009 | hit rate 0.2% among 220,000;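 active means inhibition above the campaign mean of all tested compounds plus 3 SD, cut at about 14% in these data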
Target sequence (O75884 whole entry, looked up): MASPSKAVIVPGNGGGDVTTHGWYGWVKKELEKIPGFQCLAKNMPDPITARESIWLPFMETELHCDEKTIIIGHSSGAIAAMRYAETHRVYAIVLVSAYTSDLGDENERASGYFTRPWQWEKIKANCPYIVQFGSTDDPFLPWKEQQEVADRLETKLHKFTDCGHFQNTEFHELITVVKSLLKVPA
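system = RBBP9 protein | input = RBBP9 at 2.5 µM in dispensed solution, before mixing | measured by = fluorescence polarization (mP), excitation 525 nm, emission 598 nm | incubation = enzyme-compound preincubation 30 min, then probe labeling 45 min, 25 °C | buffer or medium = Tris-NaCl-Pluronic buffer, pH 8.0 | compound = single dose 7.94 µM | also added = FP-Rh probe, 375 nM dispensing solution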
eIF4E 4G PPI: eIF4E–eIF4G protein interaction inhibitors, primary screen, biochemical, uHTS, TR-FRET, eIF4GI fragment. Eukaryotic translation initiation factor 4E (Mus musculus) + Eukaryotic translation …. TR-FRET eIF4E-eIF4GI(517-606) binding, 2 h. inhibition, % at 21.7 µM. hit rate 0.37% among 220,000. AID 782, 2007;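 active means inhibition above about 30%, limit read from the data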
EBV gp42 block: Epstein-Barr virus gp42 inhibitors, primary screen, biochemical, uHTS, fluorescence polarization; Glycoprotein 42 (Epstein-Barr virus (strain AG876)), Q1HVG2; Fluorescence polarization binding assay, mP read-out; hit rate 0.42% among 220,000; AID 1085, 2008; inhibition, % (tested at 21.74 µM)
14-3-3 Bad inh: inhibitors of 14-3-3 zeta/Bad binding, primary screen, biochemical, TR-FRET, bovine 14-3-3 zeta; TR-FRET 14-3-3zeta/Dy647-pBad peptide displacement, 1 h; AID 781, 2007; hit rate 0.71% among 220,000; 14-3-3 protein zeta/delta (Bos taurus), P63103; inhibition, % at 21.7 µM;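 active means inhibition above about 70%, limit read from the data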
Target sequence (P63103 whole entry, looked up): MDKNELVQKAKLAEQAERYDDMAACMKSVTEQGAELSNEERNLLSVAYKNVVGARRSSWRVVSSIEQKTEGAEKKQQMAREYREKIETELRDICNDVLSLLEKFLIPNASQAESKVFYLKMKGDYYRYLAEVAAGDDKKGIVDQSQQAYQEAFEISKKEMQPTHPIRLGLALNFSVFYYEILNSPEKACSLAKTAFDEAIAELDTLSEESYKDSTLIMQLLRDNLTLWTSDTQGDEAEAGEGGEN
Hits are given with their value; i = inactive; nt = no result given; + = active, no number; [ ] = remark or other dose. Unless noted, no stated cut-off is given here; in the data, active means inhibition above about 50%; inactive means the rest.

SMILES | PKD1 inh | RBBP9 inh | eIF4E 4G PPI | EBV gp42 block | 14-3-3 Bad inh
Cc1ccc(N=Nc2[nH]c3ccccc3c2O)cc1 | i | i | i | 100 | i
O=[N+]([O-])c1ccc2c(c1)/C(=N\O)c1ccccc1-2 | nt | i | i | i | i
CCC(C(=O)NC1CCCC1)N(C(=O)Cn1nnc(-c2ccc(C)o2)n1)c1cnc2ccccc2c1 (stereo unspecified) | i | i | i | i | 77.6
C/C(=N/NC(=O)CN1CCN(S(=O)(=O)c2ccc(Br)cc2)CC1)c1ccco1 | i | i | i | i | i
CN1CCN(c2ccc([N+](=O)[O-])cc2NC(=O)c2ccccc2)CC1 | i | i | i | i | 77
CCCN1C(=O)/C(=C\C=C2\N(CC)c3ccccc3C2(C)C)SC1=S | i | i | i | + | i
COC(=O)c1cc(NC(=O)C2CC(=O)NC(=NCc3ccc(OC)cc3)S2)cc(C(=O)OC)c1 (stereo unspecified) | i | i | i | i | i
COC(=O)c1c(Cl)c2n3ccccc3c(C)c(-c3ccccc3)c-2c1C(=O)OC | i | i | i | 97 | i
O=c1c2ccccc2[nH]c(=S)n1CC1CCCO1 (stereo unspecified) | i | i | nt | nt | nt
COc1ccc(C(=O)Nc2ccccc2C(=O)NC(Cc2ccc(O)cc2)C(=O)NNC(=O)c2ccc(C)cc2)cc1 (stereo unspecified) | i | i | i | i | 79
COc1ccc(C(=O)C2CCCN(C(=O)Cn3nc(C)cc3C)C2)cc1F (stereo unspecified) | nt | i | i | i | i
CCOC(=O)CC(=O)NC(C)(C)CCCCC(C)(C)NC(=O)CC(=O)OCC | nt | i | i | i | i
O=C(Nc1cc([N+](=O)[O-])ccc1N1CCCC1)c1ccccc1 | i | i | i | i | i
Cc1cccc(C)c1OCC(C)N (stereo unspecified) | nt | nt | 85 | i | i
NCCCCC(NC(=O)C1CCCN1C(=O)C1CSSCC(N)C(=O)NC(Cc2ccc(O)cc2)C(=O)NC(Cc2ccccc2)C(=O)NC(CCC(N)=O)C(=O)NC(CC(N)=O)C(=O)N1)C(=O)NCC(N)=O (stereo unspecified) | i | i | i | i | i
CCCn1c(=C(C#N)C#N)s/c(=C2\C=Cc3ccccc3N2CC)c1=O | i | i | i | 53 | i
CC1=C(C(=O)Nc2ccccc2)C(c2cccs2)NC(=O)N1 (stereo unspecified) | i | i | i | i | i
Cc1cc(NC(=O)CSc2nnc(NCc3ccccc3)s2)no1 | nt | i | 93.8 | i | i
CC(C)c1ccc(C(=O)NCc2ccc(Cl)cc2)cc1 | i | i | 31[fluorescence artefact?] | i | i
O=C(NC(=O)c1ccc(Cl)cc1)Nc1ccc(-c2cnco2)cc1 | nt | i | i | i | 78.3
CCCN1C(=O)/C(=C\C=C2/Sc3ccccc3N2CC)SC1=S | i | i | i | i | i
O=C(c1cc2cc(Br)ccc2s1)N1CCOCC1 | i | i | i | i | i
CN(C)c1nc(Nc2ccccc2)nc(N(C)C)n1 | i | i | i | i | 80.1
c1ccc2oc(-c3ccc(Nc4nc(N5CCCC5)nc(N5CCOCC5)n4)cc3)nc2c1 | i | i | i | i | i
C#CCOCCOCCOCCNc1nc(N2CCN(C(=O)[C@H](Cc3ccc(O)cc3)n3cc(CCO)nn3)CC2)nc(N2CCN(C(=O)[C@H](Cc3ccc(O)cc3)n3cc(CCO)nn3)CC2)n1 | i | i | i | i | 73
SMILES | PKD1 inh | RBBP9 inh | eIF4E 4G PPI | EBV gp42 block | 14-3-3 Bad inh
O=S(=O)(c1cccs1)N1CCCc2cccc(O)c21 | i | i | i | i | 74
OC(COCCOc1ccc(Br)cc1)CN1CCCCC1 (stereo unspecified) | i | i | i | i | i
CCC(c1nnnn1CCc1ccccc1)N1CCN(C(=O)c2ccco2)CC1 (stereo unspecified) | i | i | i | i | 74.5
O=C1/C(=C/c2cccs2)SC(=S)N1NS(=O)(=O)c1ccccc1 | nt | i | i | i | i
COc1ccc(C(=O)NC(=S)NCc2ccco2)cc1 | nt | i | i | i | i
CN1CCN(CC(O)(c2ccc(Cl)cc2)c2ccc(Cl)cc2)CC1 | i | i | i | i | i
CC(C)c1ccc(S(=O)(=O)/N=C2/C=C(Sc3ncn[nH]3)C(=O)c3ccccc32)cc1 | i | i | i | i | 79[fluorescence artefact?]
CCCCNC1=CC(=O)C(=O)c2ccccc21 | i | i | i | i | i
Cc1ccc(-n2c(Cl)c(Cl)nc(Cl)c2=O)cc1 | i | i | i | i | i
COc1ccc(CN2CCNC(=O)C2CC(=O)NCCCn2cccn2)c(OC)c1 (stereo unspecified) | i | i | i | i | i
N/C(=N\OC(=O)COc1ccc2ccccc2c1Br)c1ccncc1 | i | i | i | i | i
CC1CCC(C(C)C)C(OC(=O)COC(=O)c2ccc(N)cc2)C1 (stereo unspecified) | i | i | 54.2 | i | i
CCNc1nc(NC(C)C)nc(Oc2ccc(=O)n(C)n2)n1 | i | i | 65 | i | i
CC1(C)CC2=C(CO1)C(=S)NC(c1ccccc1)N2CC1CCCO1 (stereo unspecified) | nt | i | 94.6 | i | i
COc1ccc(NS(=O)(=O)c2cccc(-c3n[nH]c(=S)n3Cc3ccccc3)c2)cc1 | i | i | i | i | i
O=c1c2ccccc2nc2n1CCC2 | i | i | 94 | i | 94
CCN1CCN(c2cc(SC(C)C)nc(-c3ccc(OC)cc3)n2)CC1 | i | i | i | i | 71.1[fluorescence artefact?]
Cc1ccc(N/C(N)=N/c2nc(C)cc(N3CCCCC3)n2)c(C)c1 | i | i | i | i | i
C/C(=N\NC(=O)C1(C)CC1(Br)Br)c1ccc(NC(=O)c2ccc(C)o2)cc1 (stereo unspecified) | i | i | i | i | i
O=C(c1ccccc1)c1ccc(OCCCN2CCCC2)cc1 | i | i | i | i | i
O=C1COc2ccc(C(=O)COC(=O)Cc3ccsc3)cc2N1 | i | i | i | i | i
CCCN1CCCc2cc(CN)ccc21 | i | i | i | 79.0 | i
COc1ccc(-c2cc(C(=O)NCC3CCCO3)c3cc(C)ccc3n2)cc1 (stereo unspecified) | i | i | i | i | 77
C#CCOCCOCCOCCNc1nc(N2CCN(C(=O)Cn3cc(CCCN=C(N)N)nn3)CC2)nc(N2CCN(C(=O)Cn3cc(CCCN=C(N)N)nn3)CC2)n1 | i | i | i | i | 88
CC1C2C(C)N(C)C(=O)N(C)C2N(C)C(=O)N1C (stereo unspecified) | i | i | i | 65 | i
SMILES | PKD1 inh | RBBP9 inh | eIF4E 4G PPI | EBV gp42 block | 14-3-3 Bad inh
O=C1c2cccc3c(O)ccc(c23)C(=O)N1Cc1ccccc1 | i | i | i | 187 | i
O=S(=O)(Nc1nc2ccccc2nc1-[n+]1cccc(N=C([O-])c2ccccc2Cl)c1)c1ccccc1 | nt | i | i | 74 | i
COc1ccc(-c2cc3ccccc3oc2=O)cc1NC(=S)NC(=O)c1ccc2c(c1)OCCO2 | i | i | i | i | 77[fluorescence artefact?]
NS(=O)(=O)c1ccc(-c2ccc(/C=C3\C(=O)Nc4cc(Cl)ccc43)o2)cc1 | i | i | i | i | 75.3
O=c1[nH]ncc(N2CCN(C(c3ccccc3)c3ccccc3)CC2)c1Cl | i | i | i | i | i
CC(C)Nc1nc(NC(C)C)nc(Oc2ccc(=O)n(C)n2)n1 | i | i | i | i | i
COc1ccc(C(=O)CCN2CCCCCC2)cc1 | i | i | i | i | i
Cc1cccc(C2NC(c3cccc(C)c3)C([N+](=O)[O-])C(C)(C)C2[N+](=O)[O-])c1 (stereo unspecified) | i | i | i | i | i

Bioassay records (PubChem BioAssay)
